Assay results taken from publication PMC7445463 (Diabetologia, 2020).
Values belong to the molecule of their own block, whether it stands above or below them.

Columns and labels:
[1] = 4-week treatment of DIO mice, body weight loss; format: in vivo, mouse; conditions: s.c., 4 weeks, human equivalent doses
[2] = 1.5 mg once weekly; 95% CI 0.79, 0.99; cited from earlier work
[3] = Brain insulin sensitivity by fMRI with intranasal insulin, prediabetes; format: in vivo, human; conditions: 25 mg qd, 8 weeks
[4] = Empagliflozin 24 weeks in T2DM and HFpEF; format: in vivo, human; conditions: after 24 weeks; baseline 126
[5] = HFD-induced obese mice, empagliflozin 8 weeks; format: in vivo, mouse; parameters: AUC glucose / AUC insulin: unit not given beside the values
[6] = db/db mice, empagliflozin alone or with linagliptin, 8 weeks; format: in vivo, mouse; conditions: 10 mg/kg (of each)
Procedure, shortened: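 Male 8-week-old db/db mice (BKS.Cg-Dock7m+/+Leprdb/J) received vehicle, SGLT2 inhibitor 10 mg/kg, or SGLT2 inhibitor plus DPP4 inhibitor (10 mg/kg each) for 8 weeks. Heterozygous db/+ mice served as non-diabetic controls. Plasma glucose, fructosamine, glycated albumin and urinary albumin-to-creatinine ratio were measured at weeks 0 and 8.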

[7] = test system: patients with type 2 diabetes; test: Network meta-analysis of antidiabetic medications on blood pressure; parameters: species or system human
[8] = ACCORD trial, cardiovascular autonomic neuropathy; format: in vivo, human; conditions: 95%CI 0.78 - 1.07
[9] = test system: Primary human retinal microvascular endothelial cells (ACBRI-181); test: DMOG chemical hypoxia model; format: cell-based; conditions: DHA 50μM, AICAR 0.5mM; DMOG 400 μM 24h
Procedure, shortened: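 Primary human retinal microvascular endothelial cells (passage 6–8) grown in endothelial growth medium with 10% FBS. At 70% confluence, exposed 24 h to DMOG 400 μM with or without AICAR 0.5 mM or DHA 50 μM. HIF-1α, HIF-2α, VEGF, ZO-1 and vimentin assessed by immunofluorescence, plus a cell migration assay. AMPK activity by western blot.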

[10] = biological target: Piezo1 (Mus musculus, UniProt E2JF22); test: In situ pancreas perfusion, insulin secretion
Procedure, shortened: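 Mice were β-cell-specific Piezo1 knockouts (RIP-Cre+Piezo1f/f). Insulin secretion was measured by in situ pancreas perfusion.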

[11] = biological target: Piezo1 (Homo sapiens, UniProt Q92508); test: Ca2+ imaging in human β-cells; format: cell-based
Procedure, shortened: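 Human β-cells loaded for Ca2+ imaging. Amplitude of glucose-induced [Ca2+]i oscillations recorded with and without a Piezo1-inhibiting test compound.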

[12] = test system: Notch pathway; test: PHA-activated co-cultures of obASCs and MNCs; format: cell-based, human; conditions: PHA-activated obASC/MNC co-cultures
Procedure, shortened: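 Human obese adipose-derived stem cells were co-cultured with mononuclear cells under phytohemagglutinin A activation, with or without the Notch inhibitor DAPT. Separately, the stem cells were transfected or not with Dner-targeting siRNA. Cytokine secretion into the medium was measured by ELISA, and expression by RT-qPCR.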

[13] = CREDENCE trial; format: in vivo, human
[14] = test system: patients with type 2 diabetes and CKD; test: CREDENCE acute eGFR decline; format: in vivo, human; conditions: week 3
[15] = test system: Arrb2+/+ beta cells; test: F-actin depolymerisation, phalloidin staining; format: cell-based, mouse; conditions: 1μmol/l
Procedure, shortened: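 F-actin depolymerisation assessed by Alexa Fluor 488-conjugated phalloidin staining. FAK phosphorylation assessed by immunofluorescence.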

[16] = EVOLVE study, insulin detemir in pregnancy; format: in vivo, human; conditions: 727 vs 730 women
Procedure, shortened: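 […] in women with pre-existing diabetes comparing the test basal insulin with another basal insulin. The primary endpoint was the number of women completing ≥22 weeks of gestation without major congenital malformations, perinatal death or neonatal death. It was analysed as crude and adjusted risk difference between treatment groups.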

[17] = test system: adiponectin receptor; test: HFD-fed DBA/2J mice with AdipoRon, 9 weeks; format: in vivo, mouse; conditions: HFD supplemented with AdipoRon
[18] = CAROLINA trial; format: in vivo, human; conditions: 5 mg; regardless of age group
[19] = Intrajejunal metformin with or without bile exclusion or TCA, T2DM; format: in vivo, human; conditions: metformin with TCA 4 g supplementation; endogenous bile included
[20] = test system: differentiated adipocytes (wild type); test: Adipocyte glucose uptake after dexamethasone; format: cell-based, human; conditions: 0.3 μM/24 h; WT cultures; n=6
[21] = Empagliflozin 4-week crossover study, cardiac PET/CT; format: in vivo, human
[22] = test system: isolated diabetic mouse hearts; test: Langendorff-perfused db/db hearts, stable isotope analysis
[23] = 24-week empagliflozin appetite trial in overweight/obesity and T2D; format: in vivo, human
[24] = test system: rats with CHF; format: in vivo, rat; conditions: 30 mg/kg PO
[25] = test system: patients with T2D and CV disease; test: EMPA-REG OUTCOME post hoc analyses; parameters: species or system human; conditions: in vivo
[26] = i.v. beta-hydroxybutyrate infusion crossover study, T2D; format: in vivo, human
[27] = biological target: neprilysin (Mus musculus, UniProt Q61391); test: Exogenous glucagon after sacubitril in mice; format: in vivo; conditions: 0.7 nmol/g; glucagon 96 ng/g; n=10
[28] = 6 weeks
[29] = iv bolus of purified MGO in mice, immune cell numbers; format: in vivo, mouse
[30] = test system: human retinal endothelial cells (hRECs); test: MGO exposure of human retinal endothelial cells; format: cell-based; conditions: 500μM, 72h
[31] = test system: Rev-erbα; test: Rev-erbα agonist and antagonist in beta cells and human islets; format: cell-based
Procedure, shortened: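 Cells used were rat INS-1E, human EndoC-βH1 and human islets. Rev-erbα was modulated with agonist, antagonist or siRNA knock-down. Stress was glucotoxicity (INS-1E, EndoC-βH1) or cytokines (INS-1E, human islets). Glucose-induced insulin secretion was read by HTRF, apoptosis as cleaved caspase-3, and Rev-erbα protein by western blot.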

[32] = biological target: neprilysin (Homo sapiens, UniProt P08473); test: Mixed meal after single dose sacubitril/valsartan, healthy males; format: in vivo; conditions: 194 mg sacubitril / 206 mg valsartan single dose
[33] = test system: C2C12 murine myotubes; test: ATPγS glucose uptake; format: cell-based; conditions: 100 μM
[34] = seven- and ninety-day treatment

Chain of Piezo1 (Mus musculus, UniProt E2JF22) (E2JF22 whole entry, the tested form may be a part): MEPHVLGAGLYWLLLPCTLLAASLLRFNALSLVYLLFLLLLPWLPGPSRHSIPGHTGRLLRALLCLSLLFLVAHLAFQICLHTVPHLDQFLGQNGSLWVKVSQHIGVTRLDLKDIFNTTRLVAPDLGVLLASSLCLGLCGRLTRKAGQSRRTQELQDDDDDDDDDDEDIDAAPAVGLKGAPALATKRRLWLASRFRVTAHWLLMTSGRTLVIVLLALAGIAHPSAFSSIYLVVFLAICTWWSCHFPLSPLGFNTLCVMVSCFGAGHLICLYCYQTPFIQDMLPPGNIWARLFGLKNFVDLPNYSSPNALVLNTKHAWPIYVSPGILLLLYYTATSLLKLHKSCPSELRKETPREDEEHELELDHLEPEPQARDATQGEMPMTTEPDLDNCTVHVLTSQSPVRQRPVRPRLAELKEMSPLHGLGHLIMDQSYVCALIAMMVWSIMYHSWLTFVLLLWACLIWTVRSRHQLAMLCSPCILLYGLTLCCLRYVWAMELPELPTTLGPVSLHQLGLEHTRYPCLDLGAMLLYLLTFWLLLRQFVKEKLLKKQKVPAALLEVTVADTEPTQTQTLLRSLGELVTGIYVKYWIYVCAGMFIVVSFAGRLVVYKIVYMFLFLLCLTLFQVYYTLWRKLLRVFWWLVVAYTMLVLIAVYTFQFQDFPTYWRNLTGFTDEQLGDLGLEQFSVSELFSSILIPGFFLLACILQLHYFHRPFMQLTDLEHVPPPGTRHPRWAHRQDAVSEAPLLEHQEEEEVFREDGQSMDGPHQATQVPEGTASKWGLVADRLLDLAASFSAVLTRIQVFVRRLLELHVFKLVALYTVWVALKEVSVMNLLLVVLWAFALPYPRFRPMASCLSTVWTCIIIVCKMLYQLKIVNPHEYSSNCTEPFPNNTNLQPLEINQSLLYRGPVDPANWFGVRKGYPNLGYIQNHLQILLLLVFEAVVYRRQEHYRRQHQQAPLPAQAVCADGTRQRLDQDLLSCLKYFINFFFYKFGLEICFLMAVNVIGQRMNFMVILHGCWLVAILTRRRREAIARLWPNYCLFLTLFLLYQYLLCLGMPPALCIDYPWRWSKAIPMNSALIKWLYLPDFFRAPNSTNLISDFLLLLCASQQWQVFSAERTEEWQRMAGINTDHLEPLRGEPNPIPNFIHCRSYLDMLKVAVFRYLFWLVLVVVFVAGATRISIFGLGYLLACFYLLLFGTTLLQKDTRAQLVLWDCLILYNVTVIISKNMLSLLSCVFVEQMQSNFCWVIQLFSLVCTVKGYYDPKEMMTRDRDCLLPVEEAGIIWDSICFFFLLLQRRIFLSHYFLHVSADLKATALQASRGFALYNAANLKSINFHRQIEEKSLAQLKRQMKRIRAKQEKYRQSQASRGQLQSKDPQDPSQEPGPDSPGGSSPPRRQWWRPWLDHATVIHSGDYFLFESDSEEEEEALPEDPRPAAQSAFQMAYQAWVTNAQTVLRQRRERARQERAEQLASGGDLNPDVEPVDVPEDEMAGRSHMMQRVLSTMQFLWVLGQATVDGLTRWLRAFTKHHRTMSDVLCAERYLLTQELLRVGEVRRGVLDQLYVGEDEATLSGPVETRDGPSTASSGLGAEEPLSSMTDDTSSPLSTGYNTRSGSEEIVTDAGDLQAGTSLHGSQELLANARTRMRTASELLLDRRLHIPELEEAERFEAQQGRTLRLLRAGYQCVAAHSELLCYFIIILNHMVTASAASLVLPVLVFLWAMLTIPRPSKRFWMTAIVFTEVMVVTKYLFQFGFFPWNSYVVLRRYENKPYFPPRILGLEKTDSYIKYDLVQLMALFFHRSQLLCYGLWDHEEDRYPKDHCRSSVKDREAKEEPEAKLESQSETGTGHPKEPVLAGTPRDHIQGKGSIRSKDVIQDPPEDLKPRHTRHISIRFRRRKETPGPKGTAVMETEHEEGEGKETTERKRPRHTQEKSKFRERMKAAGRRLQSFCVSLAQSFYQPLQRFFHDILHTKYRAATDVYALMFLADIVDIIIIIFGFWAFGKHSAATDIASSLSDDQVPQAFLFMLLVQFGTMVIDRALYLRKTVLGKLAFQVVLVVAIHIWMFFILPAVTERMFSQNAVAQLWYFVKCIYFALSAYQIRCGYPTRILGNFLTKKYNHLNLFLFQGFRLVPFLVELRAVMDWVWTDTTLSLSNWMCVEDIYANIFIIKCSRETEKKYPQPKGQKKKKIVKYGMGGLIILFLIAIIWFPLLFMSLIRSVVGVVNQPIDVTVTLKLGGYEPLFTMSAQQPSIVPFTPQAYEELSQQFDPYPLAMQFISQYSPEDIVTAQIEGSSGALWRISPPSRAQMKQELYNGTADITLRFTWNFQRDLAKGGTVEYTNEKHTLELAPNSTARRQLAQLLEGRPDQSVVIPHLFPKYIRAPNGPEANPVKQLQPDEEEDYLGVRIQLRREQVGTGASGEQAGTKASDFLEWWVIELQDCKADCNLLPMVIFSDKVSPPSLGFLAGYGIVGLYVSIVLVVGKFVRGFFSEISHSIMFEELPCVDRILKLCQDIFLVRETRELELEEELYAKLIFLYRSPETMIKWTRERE
Chain of Piezo1 (Homo sapiens, UniProt Q92508) (Q92508 whole entry): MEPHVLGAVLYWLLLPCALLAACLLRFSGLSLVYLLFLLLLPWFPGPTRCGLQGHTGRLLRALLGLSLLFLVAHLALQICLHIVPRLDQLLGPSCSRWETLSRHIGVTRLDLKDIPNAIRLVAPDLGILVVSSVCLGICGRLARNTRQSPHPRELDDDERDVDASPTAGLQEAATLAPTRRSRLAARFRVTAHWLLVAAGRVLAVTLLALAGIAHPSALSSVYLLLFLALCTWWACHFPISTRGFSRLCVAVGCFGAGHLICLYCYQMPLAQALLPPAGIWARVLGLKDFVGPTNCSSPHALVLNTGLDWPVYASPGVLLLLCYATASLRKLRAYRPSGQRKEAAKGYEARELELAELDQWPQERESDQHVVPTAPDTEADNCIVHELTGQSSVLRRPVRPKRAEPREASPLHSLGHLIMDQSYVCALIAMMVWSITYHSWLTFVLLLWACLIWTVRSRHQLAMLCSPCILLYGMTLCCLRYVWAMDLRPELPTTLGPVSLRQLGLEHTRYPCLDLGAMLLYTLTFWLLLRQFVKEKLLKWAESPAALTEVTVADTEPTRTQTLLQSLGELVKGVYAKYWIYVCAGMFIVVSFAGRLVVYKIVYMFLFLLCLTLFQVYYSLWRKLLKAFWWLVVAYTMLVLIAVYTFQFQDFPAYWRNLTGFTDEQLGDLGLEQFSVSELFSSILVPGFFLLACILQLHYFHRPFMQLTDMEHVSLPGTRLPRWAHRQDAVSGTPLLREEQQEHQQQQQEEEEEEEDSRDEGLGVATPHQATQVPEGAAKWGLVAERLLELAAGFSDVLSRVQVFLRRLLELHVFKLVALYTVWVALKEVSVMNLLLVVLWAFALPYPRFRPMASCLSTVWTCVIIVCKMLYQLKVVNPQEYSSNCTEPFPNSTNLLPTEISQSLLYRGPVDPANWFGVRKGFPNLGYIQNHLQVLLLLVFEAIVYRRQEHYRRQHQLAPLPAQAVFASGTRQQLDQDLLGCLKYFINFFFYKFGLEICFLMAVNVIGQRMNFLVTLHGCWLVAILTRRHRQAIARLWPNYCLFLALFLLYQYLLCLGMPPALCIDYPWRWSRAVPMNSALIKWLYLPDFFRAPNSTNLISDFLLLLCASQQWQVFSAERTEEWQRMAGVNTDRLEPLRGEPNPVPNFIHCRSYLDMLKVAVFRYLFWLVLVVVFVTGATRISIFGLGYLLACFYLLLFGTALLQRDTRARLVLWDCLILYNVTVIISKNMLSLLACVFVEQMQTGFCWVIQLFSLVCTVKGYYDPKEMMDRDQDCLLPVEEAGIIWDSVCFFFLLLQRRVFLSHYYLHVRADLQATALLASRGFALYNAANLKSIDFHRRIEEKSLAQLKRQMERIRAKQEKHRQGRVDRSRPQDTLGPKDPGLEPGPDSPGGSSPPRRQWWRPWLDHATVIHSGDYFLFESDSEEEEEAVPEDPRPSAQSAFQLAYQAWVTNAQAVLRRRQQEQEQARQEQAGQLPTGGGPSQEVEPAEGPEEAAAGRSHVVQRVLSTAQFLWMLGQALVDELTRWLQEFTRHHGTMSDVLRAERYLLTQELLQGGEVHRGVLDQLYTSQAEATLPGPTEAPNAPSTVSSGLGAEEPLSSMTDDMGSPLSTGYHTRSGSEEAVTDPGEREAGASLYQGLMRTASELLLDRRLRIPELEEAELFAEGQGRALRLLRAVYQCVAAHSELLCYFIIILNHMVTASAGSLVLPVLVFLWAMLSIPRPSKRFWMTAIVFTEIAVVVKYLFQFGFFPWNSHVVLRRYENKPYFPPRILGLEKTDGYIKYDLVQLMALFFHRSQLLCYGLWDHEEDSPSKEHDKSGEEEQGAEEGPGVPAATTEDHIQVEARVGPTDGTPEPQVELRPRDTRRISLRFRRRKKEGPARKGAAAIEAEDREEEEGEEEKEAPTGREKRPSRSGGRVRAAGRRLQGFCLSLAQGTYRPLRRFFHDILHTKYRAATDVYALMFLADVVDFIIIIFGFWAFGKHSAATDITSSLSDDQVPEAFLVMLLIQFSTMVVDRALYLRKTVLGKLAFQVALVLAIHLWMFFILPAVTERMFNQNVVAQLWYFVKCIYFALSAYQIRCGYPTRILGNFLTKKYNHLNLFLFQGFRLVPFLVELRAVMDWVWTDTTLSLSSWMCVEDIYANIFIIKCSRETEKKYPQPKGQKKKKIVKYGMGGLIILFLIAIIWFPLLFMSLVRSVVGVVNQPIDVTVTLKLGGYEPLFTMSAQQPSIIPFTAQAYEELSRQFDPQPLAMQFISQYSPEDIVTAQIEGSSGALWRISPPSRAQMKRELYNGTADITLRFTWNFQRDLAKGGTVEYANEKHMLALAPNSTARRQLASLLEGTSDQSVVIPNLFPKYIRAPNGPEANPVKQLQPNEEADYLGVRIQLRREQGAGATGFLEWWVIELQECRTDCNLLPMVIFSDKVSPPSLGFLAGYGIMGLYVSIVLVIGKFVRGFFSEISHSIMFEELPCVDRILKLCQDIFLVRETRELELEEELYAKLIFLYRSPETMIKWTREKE

Molecule: dulaglutide
body weight loss vs vehicle [1]: -2.5%
MACE-3 hazard ratio vs placebo [2]: 0.88

Molecule: OC[C@H]1O[C@@H](c2ccc(Cl)c(Cc3ccc(O[C@H]4CCOC4)cc3)c2)[C@H](O)[C@@H](O)[C@@H]1O [empagliflozin]
hypothalamic blood flow response to intranasal insulin [3]: significant insulin-induced decrease
left ventricular mass index (LVMI) [4]: 111,1 g/m2
body weight ([5]; 10mg/kg, 8 weeks, HFD 49.5 ± 2.8): 41.2 ± 1.5 g
fat mass ([5]; HFD 17.6 ± 3.4): 10.7 ± 2.6 g
AUC insulin ([5]; HFD 9617± 242): 6263 ± 337
AUC glucose ([5]; HFD 38739± 1750): 27714 ± 1052
plasma glucose, fructosamine, glycated albumin and UACR [6]: decreased
systolic blood pressure, empagliflozin vs dapagliflozin ([7]; CI -2.35 to -0.12): -1.24 mmHg
diastolic blood pressure, mean difference versus placebo ([7]; network meta-analysis): -1.73 mmHg

Molecule: CC(C)OC(=O)C(C)(C)Oc1ccc(C(=O)c2ccc(Cl)cc2)cc1 [Fenofibrate]
CAN outcome OR [8]: 0.91

Molecule: CC/C=C\C/C=C\C/C=C\C/C=C\C/C=C\C/C=C\CCC(=O)O [DHA, docosahexaenoic acid]
DMOG-induced abnormalities (HIF, VEGF, ZO-1, vimentin, migration) [9]: fully prevented

Molecule: GsMTx4
reduction of insulin release [10]: > 30%
reduction of amplitude of glucose-induced [Ca2+]i oscillations [11]: ~ 80%

increase of insulin secretion ([10]; glucose alone almost 3-fold): ~ 7 fold
Molecule: Clc1cccc(Cl)c1CSc1nnc(-c2cnccn2)s1 [yoda1]

Molecule: C[C@H](NC(=O)Cc1cc(F)cc(F)c1)C(=O)N[C@H](C(=O)OC(C)(C)C)c1ccccc1 [DAPT]
IL-17A secretion [12]: significantly inhibited

Molecule: Cc1ccc([C@@H]2O[C@H](CO)[C@@H](O)[C@H](O)[C@H]2O)cc1Cc1ccc(-c2ccc(F)cc2)s1 [CANA, canagliflozin]
HHF alone HR vs placebo ([13]; 95% CI 0.47-0.80): 0.61
HHF/CV death HR vs placebo ([13]; 95% CI 0.57, 0.83, median 2.6 years): 0.69
reduction of risk of HHF/CV death ([13]; overall population): 31%
participants with >30% decline [14]: 4%

Molecule: O=C1NC(=O)/C(=C/c2ccc3c(c2)OC(F)(F)O3)S1 [AS604850]
reduction of F-actin depolymerisation by GIP stimulation [15]: ~ 30%

Molecule: insulin detemir [IDet]
risk of major congenital malformations, perinatal or neonatal deaths vs other basal insulin [16]: not associated with excess risk

Molecule: NC(=O)c1ncn([C@@H]2O[C@H](COP(=O)(O)O)[C@@H](O)[C@H]2O)c1N [AICAR, 5-aminoimidazole-4-carboxamide ribonucleotide]
DMOG-induced abnormalities (HIF, VEGF, ZO-1, vimentin, migration) [9]: fully prevented

Molecule: O=C(COc1ccc(C(=O)c2ccccc2)cc1)NC1CCN(Cc2ccccc2)CC1 [AdipoRon]
HFD-induced weight gain [17]: reduced

Molecule: CC#CCn1c(N2CCC[C@@H](N)C2)nc2c1c(=O)n(Cc1nc(C)c3ccccc3n1)c(=O)n2C [linagliptin]
hypoglycaemia rates vs glimepiride [18]: significantly lower

Molecule: C[C@H](CCC(=O)NCCS(=O)(=O)O)[C@H]1CC[C@H]2[C@@H]3[C@H](O)C[C@@H]4C[C@H](O)CC[C@]4(C)[C@H]3C[C@H](O)[C@]12C [TCA, taurocholic acid]
plasma glucose iAUC 0-180 min [19]: 568 ± 38 mmol·min/L

Molecule: C[C@@H]1C[C@H]2[C@@H]3CCC4=CC(=O)C=C[C@]4(C)[C@@]3(F)[C@@H](O)C[C@]2(C)[C@@]1(O)C(=O)CO [dexamethasone]
reduction of basal and insulin-stimulated glucose uptake [20]: ~ 50%

Molecule: OC[C@H]1O[C@@H](c2ccc(Cl)c(Cc3ccc(O[C@H]4CCOC4)cc3)c2)[C@H](O)[C@@H](O)[C@@H]1O [EMPA, empagliflozin]
myocardial glucose uptake (MGU) ([21]; 18F-FDG PET, placebo 1.4±0.6): 0.6±0.6 μmol/100g/min
48-hour mean blood glucose ([21]; four weeks, placebo 9.4 ± 2.2): 8.0 ± 0.9
reduction of postabsorptive myocardial glucose uptake ([21]; in vivo): 57%
circulating FFA ([21]; placebo 0.8±3): 1.0 ± 0.4 mmol/L
FFA esterification rate ([21]; placebo 1.1±0.6): 1.3±0.7 μmol/100g/min
myocardial FFA oxidation rate ([21]; placebo 8.0±3.1): 7.2±3.1 μmol/100g/min
total FFA uptake rate ([21]; placebo 9.1±3.2): 8.4±3.6 μmol/100g/min
myocardial oxygen consumption ([21]; placebo 9.77 ± 1.34): 8.97 ± 1.11 ml/100g/min
myocardial external energy efficiency ([21]; placebo 27.7±4.5): 29.5±7.3%
3-hydroxybutyrate ([21]; placebo 65 ± 8): 130 ± 17 µmol/L
24-hour mean arterial pressure ([21]; placebo 92±8): 88±5 mmHg
13C labeling of lactate ([22]; 1 μM, 35 min, 13C glucose perfusion, vehicle 58 ± 2): 50 ± 3%
glucose-6-phosphate content ([22]; 1 μM, 35 min, vehicle 5.2 ± 0.8): 3.3 ± 0.4 AU
13C labeling of α-KG ([22]; 13C palmitate perfusion, vehicle 79 ± 1): 86 ± 1%
circulating PYY vs placebo ([23]; 12-weeks, 3-hour mixed meal tolerance test, P = 0.003): elevated
circulating GLP-1 vs placebo (GEE) ([23]; overall across follow-up, P = 0.016): higher
myocardial perfusion ([24]; long-term (90 days)): increased
exercise capacity ([24]; long-term (90 days), p=0.06): increased
LV EDP [24, 34]: reductions
LV ESP [24, 34]: increases
patients with insulin dose reduction >10% [25]: 14.0%

beta-hydroxybutyrate levels during infusion ([26]; placebo 0.1 ± 0.6): 2.4 ± 0.6 mM
Molecule: CC(O)CC(=O)O (stereo not drawn) [Beta-hydroxybutyrate, beta-hydroxybutyrate]
increase in heart rate vs placebo ([26]; n=17): 13.7 ± 1.2 bpm

increase of exogenous glucagon levels (iAUC0-60 min) [27]: 1.9 fold
Molecule: CCOC(=O)[C@H](C)C[C@@H](Cc1ccc(-c2ccccc2)cc1)NC(=O)CCC(=O)O [Sacubitril, sacubitril]

Molecule: CCOc1ccc(Cc2cc([C@@H]3O[C@H](CO)[C@@H](O)[C@H](O)[C@H]3O)ccc2Cl)cc1 [DAPA, dapagliflozin]
hepatic uptake of fatty acids vs placebo ([28]; 10 mg/day): increased
plasma NT-proBNP levels [28]: unaffected

Molecule: CC(=O)C=O [MGO, methylglyoxal]
increase of circulating neutrophils vs PBS ([29]; 25μg iv bolus, after 10 min): 7 fold
increase of hepatic neutrophils ([29]; 10 min post injection): 9 fold
decrease of CD11b expression in the aorta ([29]; after 10 min): 19.9 fold
macrophage numbers in the liver ([29]; after 72h, control 24.2±6.8): 35.7±6.5 macrophages per microscopic view
impairment of tube formation capacity [30]: ~ 70%
impairment of cell migration ([30]; transwell assay): ~ 30%

Molecule: CCOC(=O)C1Cc2ccccc2CN1C(=O)c1ccc(SC)s1 (stereo not shown) [SR8278]
attenuation of beta-cell apoptosis ([31]; glucotoxicity or cytokines, antagonist or siRNA): ~ 30%

increase of postprandial glucagon levels (iAUC0-240 min) [32]: 2.7 fold
Molecule: sacubitril / valsartan [sacubitril/valsartan]

Molecule: CCOC(=O)N1CCC(CN(Cc2ccc(Cl)cc2)Cc2ccc([N+](=O)[O-])s2)C1 (stereo not shown) [SR9009]
decrease of glucose-stimulated insulin secretion ([31]; INS-1E cells and human islets): 70%

Molecule: Nc1ncnc2c1ncn2[C@@H]1O[C@H](CO[P@](=O)(O)O[P@](=O)(O)O[P@@](=O)(O)S)[C@@H](O)[C@H]1O [ATPγS]
glucose uptake [33]: increased glucose uptake
